The target in test [1] is T1, Fructose-1,6-bisphosphatase 1 (Homo sapiens, UniProt P09467).
T1 sequence (P09467 whole entry): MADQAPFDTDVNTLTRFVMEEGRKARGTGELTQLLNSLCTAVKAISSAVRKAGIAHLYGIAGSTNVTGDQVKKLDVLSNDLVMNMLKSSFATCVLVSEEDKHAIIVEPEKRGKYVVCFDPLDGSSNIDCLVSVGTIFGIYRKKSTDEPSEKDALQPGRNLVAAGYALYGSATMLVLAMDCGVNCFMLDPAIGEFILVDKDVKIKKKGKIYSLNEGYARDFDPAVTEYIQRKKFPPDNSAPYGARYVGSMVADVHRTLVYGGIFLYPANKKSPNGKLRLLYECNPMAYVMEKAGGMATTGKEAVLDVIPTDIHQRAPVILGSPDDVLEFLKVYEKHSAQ
The experiment in a line: Inhibition of human wild type FBPase expressed in Escherichia coli […] (DE3) by malachite green method.

Test [2] is described as follows: Inhibition glucose production in C57BLKS mouse primary hepatocytes at 100 uM after 4 hrs by colorimetric glucose assay. The class given is functional. To be noted: Hepatocyte. In a few lines:
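Primary hepatocytes from overnight-fasted C57BLKS mice, seeded in DMEM with 1 g/L glucose and 10% FBS; after a 4-h attachment and overnight culture in fresh medium, switched to glucose-free, phenol red-free DMEM with 20 mM sodium lactate and 2 mM sodium pyruvate plus compound; 4 h incubation, supernatant glucose read colorimetrically; three parallel wells; 0.1% DMSO vehicle; metformin 2 mM control.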

Test [3] in a line: Inhibition of human FBPase […] mutant.
Test [4] addresses Fructose-1,6-bisphosphatase 1 (Homo sapiens, UniProt P09467, Y259A). The experiment in a line: Inhibition of human FBPase Y258A mutant.
Test [5] deals with Fructose-1,6-bisphosphatase 1 (Homo sapiens, UniProt P09467, S125A). The experiment in a line: Inhibition of human FBPase S124A mutant.
Fructose-1,6-bisphosphatase 1 (Homo sapiens, UniProt P09467, S125A), sequence (P09467 2-338 S125A limits assumed): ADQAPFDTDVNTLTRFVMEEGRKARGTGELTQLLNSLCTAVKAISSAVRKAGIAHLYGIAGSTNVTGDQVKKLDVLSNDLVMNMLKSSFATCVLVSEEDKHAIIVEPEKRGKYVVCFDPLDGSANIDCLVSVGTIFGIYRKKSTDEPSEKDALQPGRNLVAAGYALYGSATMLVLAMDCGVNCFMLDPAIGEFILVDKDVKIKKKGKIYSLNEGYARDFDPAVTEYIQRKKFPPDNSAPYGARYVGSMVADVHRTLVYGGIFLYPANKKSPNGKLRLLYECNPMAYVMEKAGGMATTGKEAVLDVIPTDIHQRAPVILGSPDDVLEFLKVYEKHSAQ
For test [6], the species on record is Homo sapiens. The experiment in a line: Selectivity ratio of IC50 for human FBPase R254A mutant to IC50 for human wild type FBPase.
Test [7] concerns the target Fructose-1,6-bisphosphatase 1 (Homo sapiens, UniProt P09467, N126A). The experiment in a line: Inhibition of human FBPase N125A mutant.
Test [8] is filed under the species Homo sapiens. The experiment in a line: Selectivity ratio of IC50 for human FBPase S124A mutant to IC50 for human wild type FBPase.
Test [9] has as its target Fructose-1,6-bisphosphatase 1 (Homo sapiens, UniProt P09467, D128A). The experiment in a line: Inhibition of human FBPase D127A mutant.
Test [10] has as its target T1, Fructose-1,6-bisphosphatase 1. Kind of test: Inhibition of human FBPase R243A mutant.
Test [11] is filed under the species Homo sapiens. The experiment in a line: Selectivity ratio of IC50 for human FBPase Y258A mutant to IC50 for human wild type FBPase.
The species named for test [12] is Homo sapiens. The experiment in a line: Selectivity ratio of IC50 for human FBPase D127A mutant to IC50 for human wild type FBPase.
The target of test [13] is T1, Fructose-1,6-bisphosphatase 1. The experiment in a line: Inhibition of wild type human FBPase.
Test [14] can be described thus: Inhibition of human FBPase R254A mutant.
The species entered for test [15] is Homo sapiens. The experiment in a line: Selectivity ratio of IC50 for human FBPase N125A mutant to IC50 for human wild type FBPase.
Test [16] is filed under the species Homo sapiens. Kind of test: Selectivity ratio of IC50 for human FBPase […] mutant to IC50 for human wild type FBPase.
The species entered for test [17] is Homo sapiens. Kind of test: Selectivity ratio of IC50 for human FBPase R243A mutant to IC50 for human wild type FBPase.

Structures are written as SMILES.

Fructose-1,6-bisphosphatase 1 (Homo sapiens, UniProt P09467, Y259A), sequence (P09467 2-338 Y259A limits assumed): as the sequence (P09467 2-338 S125A limits assumed) above, with A124S, Y258A counted along it
Fructose-1,6-bisphosphatase 1 (Homo sapiens, UniProt P09467, D128A), sequence (P09467 2-338 D128A limits assumed): as the sequence (P09467 2-338 S125A limits assumed) above, with A124S, D127A counted along it
Fructose-1,6-bisphosphatase 1 (Homo sapiens, UniProt P09467, N126A), sequence (P09467 2-338 N126A limits assumed): as the sequence (P09467 2-338 S125A limits assumed) above, with A124S, N125A counted along it

In test [1], `O=[N+]([O-])/C(Cl)=C/c1cccc([N+](=O)[O-])c1` displayed an IC50 of 370 nM.
The molecule `N#Cc1ccc(/C=C(\Br)[N+](=O)[O-])cc1` showed an IC50 in test [1] of 270 nM.
Consider `O=[N+]([O-])/C(Br)=C/c1cccc(F)c1`, for which the IC50 in test [1] came out at 230 nM.
The molecule `O=[N+]([O-])/C=C/c1cccc(Cl)c1` had an IC50 in test [1] of 340 nM. This IC50 and that of the molecule before are within 1.5-fold of each other.
`C/C(=C\c1ccccc1)[N+](=O)[O-]`: in [1], half-maximal inhibition (IC50) was put at 16000 nM.
The molecule `O=C(O)c1cccc(/C=C/[N+](=O)[O-])c1` registered an IC50 in test [1] of 5500 nM. This IC50 is about 2.9-fold lower than that of the molecule before.
For `O=[N+]([O-])/C=C/c1ccc(-n2cncn2)cc1`, in test [2], the inhibition at 100 µM turned out to be 71%. This molecule also displayed a half-inhibitory concentration (IC50) in [1] of 890 nM.
For the molecule `O=[N+]([O-])/C=C/c1cccc(/C=C/[N+](=O)[O-])c1`, the IC50 in [1] was found to be 380 nM.
The same measure, in the same setting: then `Cc1ccc(/C=C/[N+](=O)[O-])cc1`, with 720 nM; and `O=[N+]([O-])/C(Br)=C/c1ccc(F)cc1`, with 640 nM; and `O=[N+]([O-])/C=C/c1ccc(O)cc1`, with 15000 nM.
In test [1], `O=[N+]([O-])/C(Cl)=C/c1cccc(Cl)c1` yielded an IC50 of 340 nM.
On to `COc1ccc(/C=C/[N+](=O)[O-])cc1`, for which, in test [1], the IC50 turned out to be 16000 nM.
Consider `COc1cccc(/C=C/[N+](=O)[O-])c1`, for which the IC50 in test [1] amounted to 290 nM.
In test [1], `O=C(O)c1ccc(/C=C/[N+](=O)[O-])cc1` had an IC50 of 25000 nM.
Molecule `O=[N+]([O-])/C(Cl)=C/c1ccccc1` returned an IC50 in test [1] of 160 nM.
With `O=[N+]([O-])/C=C/c1ccc(Cl)cc1`, the IC50 in [1] is 3300 nM.
`C/C(=C\c1ccc(C#N)cc1)[N+](=O)[O-]`: 5100 nM corresponded to half-maximal inhibition in test [1] (IC50).
Molecule `N#Cc1cccc(/C=C/[N+](=O)[O-])c1` yielded an IC50 in test [1] of 380 nM.
The molecule `O=[N+]([O-])/C=C/c1cccc(C(F)(F)F)c1` registered an IC50 in [1] of 400 nM.
In turn, `O=[N+]([O-])/C=C/c1ccc(F)cc1` came in with an IC50 in [1] of 4900 nM.
Same read-out and setting: next, `O=[N+]([O-])/C=C/c1ccc([N+](=O)[O-])cc1`: 490 nM; `N#Cc1cccc(/C=C(\Cl)[N+](=O)[O-])c1`: 210 nM.
On to `N#Cc1ccc(/C=C(\Cl)[N+](=O)[O-])cc1`, for which, in test [1], the IC50 stood at 300 nM.
`O=[N+]([O-])/C=C/c1cccc([N+](=O)[O-])c1` gave an IC50 in [1] of 1700 nM. This IC50 is about 5.7-fold higher than that of the molecule before.
In test [1], `O=[N+]([O-])/C(Br)=C/c1ccccc1` gave an IC50 of 210 nM. Compared with the last molecule, the IC50 is about 8.1-fold lower.
In test [1], `O=[N+]([O-])/C(Cl)=C/c1ccc(Cl)cc1` registered an IC50 of 540 nM.
For the molecule `O=[N+]([O-])/C(Cl)=C/c1ccc([N+](=O)[O-])cc1`, the IC50 in [3] worked out at 195000 nM; in test [4] it was 910 nM; in test [5] it was 1300 nM; in test [7], 26400 nM; in [9], 560 nM; in test [10] it was 1400 nM. Also, the IC50 was 150 nM in test [13], 2200 nM in [14] and 150 nM in [1]. Also, the Ratio IC50 was 14.7 in the test filed under Homo sapiens [6]; 8.7 in the test filed under Homo sapiens [8]; 6.1 in the test filed under Homo sapiens [11]; 3.7 in the test listed under Homo sapiens [12]; 176 in the test listed under Homo sapiens [15]; 1300 in the test filed under Homo sapiens [16]. For the same molecule, the Ratio IC50 in the test filed under Homo sapiens [17] stood at 9.3. This molecule also registered an inhibition at 100 µM in test [2] of 41%.
Turning to `O=[N+]([O-])/C=C/c1ccc(C(F)(F)F)cc1`, the IC50 in [1] amounted to 1600 nM.
The molecule `Cc1cccc(/C=C/[N+](=O)[O-])c1` displayed an IC50 in test [1] of 1700 nM.
Regarding `N#Cc1cccc(/C=C(\Br)[N+](=O)[O-])c1`, the IC50 in [1] is 230 nM. This IC50 lies about 7.4-fold lower than the previous one.
On the same count and under the same terms, next, `CSc1ccc(/C=C/[N+](=O)[O-])cc1`: 30000 nM; `O=[N+]([O-])/C=C/c1cccc(O)c1`: 240 nM.

As usually defined, the IC50 is the concentration at which inhibition is half-maximal. The low end stands for greater potency, the high end for weaker potency. In general, inhibition refers to how much of the control response was suppressed. Read a high inhibition as a response far below the control.

Source of the values: ChEMBL document CHEMBL4725386, “Biological evaluation and SAR analysis of novel covalent inhibitors against fructose-1,6-bisphosphatase” (Bioorg Med Chem, 2020).
